Source: PubChem BioAssay (several laboratories)
Compounds with a hit are over-represented: about 1.7% of the library has one in this group of screens.
LMPTP block: blocks human LMPTP phosphatase; AID 651560; recombinant LMPTP-A, OMFP fluorogenic substrate, fluorescence intensity; P24666; 360,000 tested, 0.22% active; inhibition, % at 20 µM;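 active = compounds that cut the enzyme signal by at least half of the control window in the single-dose screen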;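 also: plate controls were DMSO wells with enzyme plus substrate for no effect and substrate without enzyme for full effect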
Target sequence (P24666 whole entry, looked up): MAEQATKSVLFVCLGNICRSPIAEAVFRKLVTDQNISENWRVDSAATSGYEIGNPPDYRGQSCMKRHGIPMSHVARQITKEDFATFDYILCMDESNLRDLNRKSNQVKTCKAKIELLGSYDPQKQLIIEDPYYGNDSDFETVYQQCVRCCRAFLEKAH
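Assay system: LMPTP-A, protein tyrosine phosphatase of low molecular weight / Medium: pH 6.0 Bis-Tris buffer with DTT and Triton X-100 / Schedule: 50 min enzyme reaction at room temperature, protected from light / Measured by: endpoint fluorescence intensity from OMFP dephosphorylation / Read-out basis: % inhibition relative to no-enzyme and uninhibited control wells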
DSG3 Ab inh: inhibitors of pemphigus antibody binding to human desmoglein-3; 310,000 tested, 0.48% active; binding (percent of control), % at 10 µM; P32926; DSG3-coupled beads, scFv-anti-DSG3-GFP binding, flow cytometry; stronger effect = lower value;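 active = binding more than 3 SD below its plate's average and above zero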;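 also: hits lower antibody fragment binding to DSG3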
Scp-1 inhibitor: inhibitors of human Scp-1 phosphatase. 340,000 tested, 0.88% active. inhibition, % at 20 µM. Recombinant Scp1, phosphopeptide, malachite green phosphate absorbance. Q9GZU7;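 active = inhibition above about 50% at 20 µM, limit read from the data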;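 also: plate controls were DMSO wells with enzyme for no effect and wells lacking enzyme for full effect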
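assay system = SCP-1 phosphatase catalytic domain, residues 76-261 | buffer or medium = 50 mM Tris acetate pH 5.5, 0.005% Tween-20, 10 mM MgCl2 | incubation = enzyme reaction 45 min at room temperature, colour 5 min, stabilisation 30 min | signal = Phosphate-binding colour reagent, absorbance read at 630 nm | measure = % inhibition at 20 µM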
STEP block: inhibitors of human striatal-enriched phosphatase STEP; recombinant STEP, OMFP fluorogenic substrate, fluorescence; inhibition, % at 20 µM; 360,000 tested, 0.25% active;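 active = inhibition at 20 µM, scaled per plate between control wells, above about 37%, limit read from the data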;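 also: 0% = DMSO with enzyme and substrate and 100% = substrate only without enzyme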
Target sequence (P54829 whole entry, looked up): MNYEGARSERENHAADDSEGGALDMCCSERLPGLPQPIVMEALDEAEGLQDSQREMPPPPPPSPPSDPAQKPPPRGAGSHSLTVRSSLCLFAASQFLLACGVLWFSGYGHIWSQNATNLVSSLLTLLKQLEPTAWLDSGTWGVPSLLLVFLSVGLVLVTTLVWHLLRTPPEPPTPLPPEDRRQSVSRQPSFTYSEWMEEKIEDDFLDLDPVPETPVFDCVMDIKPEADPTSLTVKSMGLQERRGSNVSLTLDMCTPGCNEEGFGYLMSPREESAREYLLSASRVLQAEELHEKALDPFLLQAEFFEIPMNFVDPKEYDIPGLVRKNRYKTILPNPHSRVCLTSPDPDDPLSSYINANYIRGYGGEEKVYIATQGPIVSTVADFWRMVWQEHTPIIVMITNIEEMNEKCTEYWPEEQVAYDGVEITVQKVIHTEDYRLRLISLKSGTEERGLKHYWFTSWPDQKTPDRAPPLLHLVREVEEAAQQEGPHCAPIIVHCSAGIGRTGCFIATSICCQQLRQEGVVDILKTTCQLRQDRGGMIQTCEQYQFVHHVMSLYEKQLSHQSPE
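System: STEP (striatal-enriched tyrosine phosphatase) enzyme, cell-free; medium: Bis-Tris pH 6.0 buffer with DTT, detergent; dosing: 20 µM, 1% DMSO; times: reaction 20 min, ambient temperature; detection: fluorescence, 480/540 nm; read-out basis: normalized % inhibition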
SUMO1-SIM PPI: SUMO1-SIM interaction modulation. AID 602429. SUMO1 binding to a labelled peptide, TR-FRET, 1 h. inhibition, % at 20 µM. P63165. 360,000 tested, 0.33% active; in the data active = inhibition above about 37%
Scp-1 conf: confirmation of human Scp-1 phosphatase inhibitors | shares compounds with Scp-1 inhibitor | recombinant SCP-1 catalytic domain, phosphate release, malachite green absorbance | inhibition, % at 20 µM | 2,500 tested, 61% active | AID 540281;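 also: plate controls were DMSO with enzyme for no effect and buffer wells lacking enzyme for full effect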
Scp-1 MG ctr: interferes with malachite green readout, flagging false Scp-1 hits; Colorimetric interference counterscreen, malachite green absorbance 630 nm; 2,500 tested, under 10 active; shares compounds with Scp-1 inhibitor; apparent inhibition (interference), % at 20 µM;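 also: compounds added after enzyme reaction finished so only phosphate colour detection is probed; plate controls were DMSO wells with completed Scp-1 reaction for no effect and substrate wells lacking enzyme for full effect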
Scp-1 Tm shift: validation of human Scp-1 inhibitors by thermal shift binding. shares compounds with Scp-1 inhibitor. Recombinant SCP1, Sypro Orange thermal shift Tm. thermal shift relative to vanadate control, % at 40 µM. 1,500 tested, 25% active;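 active = substances whose mean melting-temperature shift, as a percentage of the reference inhibitor's shift, reaches about 5.3%, limit read from the data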;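 also: 0% = Tm of DMSO wells and 100% = Tm with sodium orthovanadate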
The depositor's hits bear a star; · = no result shown.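 The calls were made as follows, unless noted: active = inhibition of at least 30% at 20 µM; inactive = the rest.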

SMILES	LMPTP block	DSG3 Ab inh	Scp-1 inhibitor	STEP block	SUMO1-SIM PPI	Scp-1 conf	Scp-1 MG ctr	Scp-1 Tm shift
Cc1cc(SCc2ccc(C(F)(F)F)cc2)nc(=O)[nH]1	0.0	101.4	-8.8	1.0	0.4	·	·	·
O=C(CCN1C(=O)/C(=C\C=C\c2ccccc2)SC1=S)Nc1cccc(C(=O)O)c1	46.3	99.1	85.0*	14.9	11.2	74.9*	-19.2	11.2*
O=C(Nc1ccccc1-c1nc2ccccc2[nH]1)c1ccc(S(=O)(=O)N2CCCCC2)cc1	0.2	96.3	-2.0	47.1*	9.8	·	·	·
O=C(CCS(=O)(=O)c1ccc(Br)cc1)Nc1ccc(Cl)cc1F	-0.1	100.6	-9.7	-1.6	16.4	·	·	·
C=C(C)C(=O)Nc1cccc(C2=NOC3(C2)C[C@H](C(N)=O)N(C(=O)/C=C/C)C3)c1 (stereo not given in full)	0.7	111.6	66.0*	1.4	59.6*	57.4*	-12.6	-30.3
Cc1cc(NC(=O)CCC(=O)N(Cc2cccs2)C(C)(C)C(=O)NC2CCCCC2)no1	-1.2	116.3	-2.3	0.3	3.2	·	·	·
CCCn1c2c(c(=N)c3c1CCC3)CCCC2	1.3	101.9	73.9*	-5.7	2.5	6.1	-8.7	·
O=C(COC(=O)c1ccc(Cl)nc1)NNC(=O)c1ccc(Br)cc1	-1.1	·	0.5	2.2	-2.2	·	·	·
COc1ccc(/C=C2\SC(=S)N(CCC(=O)Nc3cccc(C(=O)O)c3)C2=O)cc1	1.4	124.5	61.2*	18.3	-0.1	52.5*	-9.8	18.2*
C=CCn1c(COc2cc(C)ccc2C(C)C)nnc1SCC(=O)c1c(N)n(C)c(=O)n(C)c1=O	1.4	99.7	52.4*	-1.8	2.2	10.8	-1.0	·
CCOc1ccc(NC(=O)CN(C)C(=O)c2ccc(N3CCCC3)c([N+](=O)[O-])c2)cc1OCC	1.4	96.5	52.7*	2.7	-23.1	-18.4	-17.8	·
O=C(O)C1CC(=O)N(c2ccc3c(c2)OCCO3)C1 (stereo not given)	1.8	102.5	74.8*	18.1	5.5	54.7*	-11.2	-14.3
O=C(O)CCN1C(=O)c2ccc(NC(=O)c3cccs3)cc2C1=O	-1.3	97.3	-5.5	-0.5	-10.9	·	·	·
Cc1ccccc1C(=O)OCC(=O)NCc1ccco1	0.0	94.8	53.4*	-1.0	1.0	18.0	-9.0	·
COC(=O)c1cccc(-n2sc3ccccc3c2=O)c1	-1.7	37.8*	94.8*	1.9	-2.3	·	·	·
Cc1ccc(CNC(=O)Cn2c(=O)c3sccc3n(Cc3ccc([N+](=O)[O-])cc3)c2=O)cc1	2.6	102.2	-5.2	4.1	1.5	·	·	·
CC(C)c1ccc(/C=C2\SC(=O)N(CC(=O)NC3C=CS(=O)(=O)C3)C2=O)cc1 (stereo not given)	11.1	85.5	56.6*	15.5	-9.2	53.5*	-6.8	-4.5
COc1ccc(Cl)cc1NC(=O)NCCN1CCNC1=O	-0.6	·	-10.8	0.4	0.2	-21.8	-15.1	·
Oc1cccc(Nc2c3ccccc3nc3ccccc23)c1	11.1	93.6	5.2	1.3	-22.7	·	·	·
CCOC(=O)C1=C(COC(=O)Cc2ccc(OC)c(OC)c2)NC(=O)NC1C (stereo not given)	-0.9	·	-0.1	-1.9	-2.7	·	·	·
Cn1c(NC(=O)/C=C/c2ccccc2)cc(=O)n(C)c1=O	-2.1	126.0	-43.5	-0.6	-26.1	-6.5	-9.0	·
Nc1ccc(C(=O)Nc2ccc3c(O)cc(S(=O)(=O)O)cc3c2)cc1	21.4	93.8	52.8*	3.3	19.8	45.9*	-16.9	10.9*
O=c1c2c([nH]c3ccccc13)CCCC2	0.3	103.0	-3.0	5.3	2.7	·	·	·
COc1ccc(C2=NOC(C)(c3nnc(Cc4ccccc4)o3)C2)cc1 (stereo not given)	-2.4	103.8	-2.3	-1.6	3.9	·	·	·
CC(C(=O)Nc1ccc([N+](=O)[O-])cc1Cl)N1CCN(S(=O)(=O)c2cccs2)CC1 (stereo not given)	0.7	92.1	4.8	0.1	-10.4	·	·	·
SMILES	LMPTP block	DSG3 Ab inh	Scp-1 inhibitor	STEP block	SUMO1-SIM PPI	Scp-1 conf	Scp-1 MG ctr	Scp-1 Tm shift
C[C@H](CO)N1C[C@H](C)[C@@H](CN(C)Cc2ccncc2)Oc2c(NS(=O)(=O)c3ccc(F)cc3)cccc2C1=O	0.8	105.6	59.1*	1.4	5.0	-12.5	-20.5	·
O=C1N/C(=C/c2ccc(N3CCOCC3)o2)C(=O)N1c1ccccc1	-2.0	101.3	5.4	-1.3	-12.8	·	·	·
CN(C)S(=O)(=O)c1ccc(Cl)c(NC(=O)COC(=O)/C=C/c2ccco2)c1	5.7	116.5	69.3*	6.1	-3.2	45.5*	-12.9	-3.6
Brc1ccc(-c2nn3c(-c4ccco4)nnc3s2)o1	10.0	99.1	52.1*	16.7	17.7	22.2	-16.2	·
O=C(Cc1cccs1)Nc1ccc(S(=O)(=O)N2CCCC2)cc1	7.4	·	59.0*	5.0	-1.7	75.2*	-6.8	6.1*
C/C(=N/NC(N)=S)c1cc2ccc(O)cc2oc1=O	10.2	100.7	54.9*	-3.2	-1.5	35.9*	-12.3	4.5
CCCCCNC(=O)c1[nH]c(C(F)(F)F)nc1-c1ccccc1	-0.2	·	·	7.6	9.0	·	·	·
CC1(C(=O)NS(=O)(=O)c2ccccc2Cl)CCN1C(=O)CCC1CCCC1 (stereo not given)	-2.5	·	·	-1.2	-0.8	·	·	·
O=C(CNC(=S)NC(=O)c1cccs1)c1ccccc1	-0.2	107.1	-7.6	-1.1	-0.6	·	·	·
O=[N+]([O-])c1cccc(/C=C/c2nc[nH]c2[N+](=O)[O-])c1	25.8	63.5*	49.8	36.6	-19.5	·	·	·
Oc1ccc(C[C@H]2CNC(=S)N2CC2CCCN2C[C@H](Cc2ccc(O)cc2)N2C[C@H](Cc3ccccc3)N(CC3CCCCC3)C2=S)cc1 (stereo not given in full)	6.0	101.8	50.4*	0.2	3.1	8.6	8.8	·
c1ccc(-c2nn3c(-c4ccco4)nnc3s2)nc1	1.0	·	4.5	6.4	17.4	·	·	·
COc1cc(-c2nnc(CSc3nnc(Nc4ccc(Oc5ccccc5)cc4)s3)o2)cc(OC)c1OC	3.7	107.6	-5.3	-1.0	3.1	·	·	·
CCn1cc(C(=O)O)c(=O)c2cc(F)c(N3CCN(C(=S)Nc4ccccc4OC)CC3)cc21	21.6	103.2	0.9	1.4	2.1	·	·	·
O=C(Cc1nnc(NC(=O)c2ccccc2)s1)N/N=C\c1ccc(O)c(O)c1	2.9	94.3	31.4	2.0	1.0	·	·	·
Clc1ccc(-c2ccc(-c3nn4c(-c5ccco5)nnc4s3)o2)cc1	26.2	89.0	77.3*	4.6	30.0	50.0*	-10.6	-0.5
O=C(CCN1C(=O)/C(=C\C=C\c2ccccc2)SC1=S)Nc1ccccc1C(=O)O	2.2	118.3	-1.8	2.1	13.0	·	·	·
CC[N+](CC)(CC)CC(=O)Nc1ccc(SC(F)F)cc1	-0.5	95.9	60.0*	-2.7	-1.9	-9.6	-1.3	·
CCSc1nc2c([nH]1)c(=O)n(C)c(=S)n2C	43.9	119.6	61.0*	6.2	12.8	75.5*	-20.6	3.9
